Reference: article PMC5079036 (Journal of the American Heart Association: Cardiovascular …, 2016)

Assays:
[1] = system: Male Sprague‐Dawley rats; assay: In vivo myocardial infarction rodent model; design: species or system rat
[2] = system: primary neonatal cardiomyocytes (PNCMs); assay: Live cell imaging of mitochondrial membrane potential under normoxia; type: cell-based, rat
Method in brief: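 Neonatal rat cardiomyocytes (pups 1–3 days old) were plated on glass coverslips at 150 000 cells per dish. Cells were loaded with TMRE 150 nmol/L for 30 min at 37°C, then washed. Imaging was single-cell in a chamber at 37°C, 5% pco₂ and 21% po₂. Inhibitor (1 μmol/L) was added 10 min before the TRPV1 agonist (1 μmol/L). Images were taken every 5 min over 30 min and normalized to baseline (=1). n=3 biological replicates.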

[3] = system: humans; conditions: TRPV1 antagonist; cited from earlier work
[4] = system: isolated rat hearts; assay: Isolated heart model of ischemia–reperfusion injury; conditions: capsaicin 0.1 μmol/L, unpaced hearts, vs vehicle DMSO; n=4

## Oc1cc2c(cc1O)CN(C(=S)NCCc1ccc(Cl)cc1)CCC2 [CPZ, capsazepine]
[1]; CPZ 3 mg/kg or CsA 2.5 mg/kg before capsaicin 0.3 mg/kg
  Effect on heart rate change afforded by capsaicin: reduced the change in heart rate
[2]; CPZ 1 μmol/L or CsA 1 μmol/L 10 minutes prior to CAP 1 μmol/L, n=3
  Effect on capsaicin-induced change in mitochondrial membrane potential (TMRE): blocked

## CC(=O)Nc1nc2c(Oc3cc(-c4ccc(C(F)(F)F)cc4)ncn3)cccc2s1 [AMG517]
[3]
  Body temperature effect in humans: caused sudden hyperthermia in humans that persisted for days

## COc1cc(CNC(=O)CCCC/C=C/C(C)C)ccc1O [CAP, capsaicin]
[1]; CAP 0.1-3.0 mg/kg iv, n=6 per group
  Change in heart rate after CAP administration: increased heart rate when given intravenously
[1]; given 5 minutes before reperfusion (CAP 0.3, CsA 2.5, V1‐cal 1 mg/kg iv)
  infarct size reduction compared with control: 27%
[4]
  Heart rate during first 15 minutes of infusion: increased heart rate during the first 15 minutes of infusion
[2]; capsaicin 0.1–10 μmol/L, 30 min, normoxia, 3 biological replicates
  Mitochondrial membrane potential (TMRE fluorescence): decreased mitochondrial membrane potential
